An excerpt weighted towards active compounds, which were near 2% of everything screened.
PLC-gamma1 inh = PLC-gamma1 (human) inhibition, primary screen; P19174; purified PLC-gamma1, fluorogenic substrate, fluorescence; inhibition, % at 12.2 µM; 370,000 compounds, 0.84% hits; in the data active = inhibition above about 9.5%
Target sequence (P19174 whole entry, looked up): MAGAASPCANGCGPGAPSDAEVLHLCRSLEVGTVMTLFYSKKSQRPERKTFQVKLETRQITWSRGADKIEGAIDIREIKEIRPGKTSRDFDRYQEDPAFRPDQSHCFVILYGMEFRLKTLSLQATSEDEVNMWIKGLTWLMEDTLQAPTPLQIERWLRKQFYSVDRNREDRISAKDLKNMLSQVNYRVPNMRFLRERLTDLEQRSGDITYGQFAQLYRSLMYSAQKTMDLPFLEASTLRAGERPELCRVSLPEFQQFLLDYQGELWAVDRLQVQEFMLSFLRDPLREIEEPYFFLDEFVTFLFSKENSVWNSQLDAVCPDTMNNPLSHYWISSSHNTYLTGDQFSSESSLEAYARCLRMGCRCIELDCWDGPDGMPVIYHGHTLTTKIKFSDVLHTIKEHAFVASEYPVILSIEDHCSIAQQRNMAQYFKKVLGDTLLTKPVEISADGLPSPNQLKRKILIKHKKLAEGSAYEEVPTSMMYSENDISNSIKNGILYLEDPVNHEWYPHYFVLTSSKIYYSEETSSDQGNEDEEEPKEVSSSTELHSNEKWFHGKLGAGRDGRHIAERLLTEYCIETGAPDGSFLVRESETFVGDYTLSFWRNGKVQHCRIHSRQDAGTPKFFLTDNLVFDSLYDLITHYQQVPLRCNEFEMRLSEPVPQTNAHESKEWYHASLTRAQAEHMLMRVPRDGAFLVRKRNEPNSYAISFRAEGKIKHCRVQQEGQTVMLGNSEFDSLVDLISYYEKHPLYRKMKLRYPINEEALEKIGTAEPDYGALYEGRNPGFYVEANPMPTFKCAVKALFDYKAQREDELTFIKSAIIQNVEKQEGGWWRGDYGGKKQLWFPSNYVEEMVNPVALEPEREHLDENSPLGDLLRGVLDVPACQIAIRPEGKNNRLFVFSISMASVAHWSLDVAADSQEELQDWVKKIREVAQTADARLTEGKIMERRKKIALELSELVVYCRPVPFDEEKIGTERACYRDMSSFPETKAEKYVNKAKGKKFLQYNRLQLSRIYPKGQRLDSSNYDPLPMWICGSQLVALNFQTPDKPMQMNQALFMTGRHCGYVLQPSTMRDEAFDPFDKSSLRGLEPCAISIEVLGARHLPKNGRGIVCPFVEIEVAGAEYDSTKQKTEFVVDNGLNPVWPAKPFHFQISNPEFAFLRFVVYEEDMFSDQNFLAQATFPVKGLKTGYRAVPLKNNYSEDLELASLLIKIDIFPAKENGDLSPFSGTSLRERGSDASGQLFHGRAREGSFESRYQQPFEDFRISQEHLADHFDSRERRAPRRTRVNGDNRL
PLCb3 inh = PLC-beta3 (human) inhibition, primary screen. Q01970. Purified PLC-beta3, fluorogenic substrate, fluorescence. inhibition, % at 12.2 µM. 370,000 compounds, 0.18% hits
IMP-1 inh = blocks Pseudomonas aeruginosa IMP-1 metallo-beta-lactamase; 290,000 compounds, 0.45% hits; inhibition, % at 5.6 µM; purified IMP-1, nitrocefin hydrolysis, epi-absorbance fluorescence; AID 1556;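 active = inhibition above the mean plus 3 SD of all compounds in the same screening run, cut at about 4.5% in these data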
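System – purified recombinant IMP-1 beta-lactamase · Input – IMP-1 dispensed at 0.2 nM · Timing – 15 min preincubation plus 25 min reaction at 25 °C · Signal – Epi-absorbance fluorescence, 480 nm excitation, 530 nm emission · Measure – percent IMP-1 inhibition derived from blank-referenced optical density · Controls – Enzyme-plus-DMSO low control, enzyme-free DMSO high control · Replication – singlicate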
PvdQ inh = blocks Pseudomonas aeruginosa PvdQ acylase activity | 340,000 compounds, 0.063% hits | inhibition, % at 10 µM | purified PvdQ acylase, fluorescence plate reader; in the data active = inhibition above about 30%, passing the limit was not always enough
VIM-2 inh = blocks Pseudomonas aeruginosa VIM-2 metallo-beta-lactamase; inhibition, % at 5.6 µM; 290,000 compounds, 0.89% hits; purified VIM-2, nitrocefin hydrolysis, epi-absorbance fluorescence; AID 1527;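 active = inhibition above the mean of all tested compounds plus 3 SD, cutoff set per screening run, cut at about 7.5% in these data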;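 note: red hydrolysis product quenches plate fluorescence so inhibitors raise well fluorescence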
PLCgamma1 ctr = counter-screen for PLC-beta3 inhibitors: inhibitors of human PLC-gamma1; 3,300 compounds, 3.1% hits; shares compounds with PLC-gamma1 inh; inhibition, % at 12.3 µM; purified PLC-gamma1, fluorogenic substrate, fluorescence; AID 743258; in the data active = inhibition above about 9.5%
PLCb3 confirm = human PLC-beta3 inhibition, confirmation | inhibition, % at 12.3 µM | AID 743261 | purified PLC-beta3, fluorogenic substrate fluorescence | shares compounds with PLC-gamma1 inh | 3,300 compounds, 1% hits
Numbers stand for hits; n = inactive; x = no result shown. Cut-off read from the data, not from the text of the source, unless noted: active = inhibition above about 11%; inactive = the rest.

SMILES | PLC-gamma1 inh | PLCb3 inh | IMP-1 inh | PvdQ inh | VIM-2 inh | PLCgamma1 ctr | PLCb3 confirm
COc1ccc(F)cc1Cn1nc(C(=O)O)c2ccccc2c1=O | 12 | n | n | n | n | n | n
O=C(CSc1n[nH]c(-c2ccccc2)n1)Nc1ccccc1O | 9.9 | n | n | n | n | n | n
CCN(CC)S(=O)(=O)c1cc([N+](=O)[O-])ccc1NNC(=O)Nc1ccccc1OC | 10 | n | n | n | n | n | n
CN(C)CCCNc1nc(N)c([N+](=O)[O-])c(NCc2ccccc2)n1 | 9.7 | n | n | n | n | n | n
CCN1CCN(C(=S)c2ccc(OC)cc2)CC1 | n | n | n | n | n | x | x
CC(=O)c1cccc(NC(=O)c2ccc(N(Cc3ccccc3C)S(C)(=O)=O)cc2)c1 | n | n | n | n | n | x | x
CNc1ncc(C(=O)c2ccc(F)cc2)s1 | n | n | n | n | n | x | x
CCC(CC)C(=O)Nc1c2c(nn1-c1ccc(OC)cc1)CS(=O)C2 (stereo unspecified) | 12 | n | n | n | n | n | n
O=C(O)C(Cc1ccccc1)N1C(=O)/C(=C/C=C/c2ccco2)SC1=S (stereo unspecified) | n | n | n | n | n | x | x
O=C(NCc1ccc2c(c1)OCO2)Nc1ccc([N+](=O)[O-])cc1 | 10.8 | n | n | n | n | n | n
CCOC(=O)[C@]12CCCCC/C=C\1N(Cc1ccc(OC)cc1)C(=O)[C@H]2CC(=O)NCc1cccs1 | 9.5 | n | x | x | x | n | n
COC(=O)C1=C(C)N(Cc2cccc(C(F)(F)F)c2)C(=NCc2cc(OC)c(OC)c(OC)c2)NC1c1cccc(F)c1 (stereo unspecified) | n | n | x | x | x | x | x
CCOC(=O)c1csc(-c2sccc2Br)n1 | 14 | n | n | n | n | n | n
Cc1cc(C)c2c(N)c(C(=O)c3ccccc3)oc2n1 | n | n | n | n | n | x | x
COc1cc(C=Nn2c(-c3ccccc3F)n[nH]c2=S)ccc1OCc1ccccc1 | n | n | x | x | x | x | x
CCOc1ncccc1C(=O)N=c1sccn1C | 12.3 | n | n | n | n | n | n
CCCn1nc(C(=O)NCC(C)(C)N2CCOCC2)c2ccccc2c1=O | 9.7 | n | n | n | n | n | n
COC(=O)CCCCCCCCCC[N+]1(C)CCCCC1 | n | 10.8 | n | n | n | n | n
Cc1ccc(-n2c(-c3cc(C)n(C)n3)n[nH]c2=S)cc1 | n | n | n | n | n | x | x
O=C(N/N=C/c1cccc2ccccc12)c1cc2ccccc2o1 | n | n | n | n | n | x | x
CC(C)(C)NCc1ccccc1OCc1cccs1 | 12.7 | 10.8 | n | n | n | n | n
CCOC(=O)[C@]12CCCC=C1N(Cc1ccc(Cl)cc1Cl)C(=O)[C@H](CC(=O)N1CCC(c3ccccc3)CC1)C2 | n | n | x | x | x | x | x
N#Cc1ccc(C23CC4(C2)[C@H](CN(Cc2ccc(-c5ccccc5)cc2)[C@@H]4c2ccccc2)C3c2ccc(C(F)(F)F)cc2)cc1 (stereo partly specified) | n | 11 | x | x | x | n | n
CC(NC(=O)c1ccc(F)cc1)c1ccc2c(c1)CCCC2 (stereo unspecified) | 13.1 | 13.6 | n | n | n | n | n
Cc1cc(C)cc(NC(=O)C2(c3cccs3)CCOCC2)c1 | 9.8 | n | n | n | n | n | n
SMILES | PLC-gamma1 inh | PLCb3 inh | IMP-1 inh | PvdQ inh | VIM-2 inh | PLCgamma1 ctr | PLCb3 confirm
CC(NC(=O)Cn1nc(C(=O)O)c2ccccc2c1=O)c1ccccc1 (stereo unspecified) | 11 | 12 | n | n | n | n | n
COc1ccc(OC)c(S(=O)(=O)NC(=O)C2(C)CCN2C(=O)CC2CCCC2)c1 (stereo unspecified) | 11 | n | x | x | x | n | n
O=C(O)CCC(=O)OCC1CCCCC1 | 9.8 | n | n | n | n | n | n
O=C1NC(=S)S/C1=C\c1cc(Cl)ccc1Cl | 11 | n | x | n | x | n | n
Cc1ccsc1/C=C1\SC(N)=NC1=O | 10.1 | n | n | n | n | n | n
COC(=O)[C@]12C[C@H](CC(=O)NCc3cccc(C(F)(F)F)c3)C(=O)N(Cc3ccco3)C1=C[C@H](C1CCCC1)O[C@@H]2C | n | n | x | x | x | x | x
O=C(NC1CCCCN(Cc2ccc(Cl)cc2)C1=O)C1C2CC3CC(C2)CC1C3 (stereo unspecified) | n | n | x | x | x | x | x
COc1cccc(NC(=O)n2ncc3c(C)cccc32)c1 | 10.4 | n | n | n | n | n | n
Cc1ccc(-c2csc(C(C)(O)c3cccc(F)c3)n2)cc1C (stereo unspecified) | n | n | x | x | x | x | x
CC(C)COC(=O)c1cc(-c2ccc(/C=N/n3cnnc3)o2)ccc1Cl | n | n | n | n | n | x | x
N[C@H](C(=O)Nc1ccc(Cl)cc1C(=O)c1ccc[nH]1)c1ccccc1 | n | n | x | x | x | x | x
Cc1ccc2c(c1)C1C=CCC1C(C(=O)O)N2 (stereo unspecified) | x | x | n | x | n | x | x
CCN(CC)c1nc(C(N)=O)cc(-c2ccccc2)n1 | n | n | n | n | n | x | x
CCc1cc(=O)oc2cc(OCC(=O)NCCCN3CCCC3=O)c(Cl)cc12 | n | n | n | n | n | x | x
CN(C)CC(=O)N[C@H]1C[C@@H]2O[C@@H](CO)CC[C@@H]2O[C@@H]1CCc1ccc(C2=CCCCC2)cc1 | n | n | x | x | x | x | x
O=C1CN(C(=O)c2ccccc2F)C(c2ccccc2)c2cc(Cl)ccc2N1 (stereo unspecified) | 10 | n | n | n | n | n | n
CC(/C=N/n1c(-c2cccnc2)n[nH]c1=S)=C\c1ccccc1 | n | n | n | n | n | x | x
COc1cc(NS(=O)(=O)c2ccc(NC(=S)NC(=O)C3CCCC3)cc2)nc(OC)n1 | n | n | n | n | n | x | x
O=S(=O)(C/C(=C/CO)S(=O)(=O)c1ccccc1)c1ccccc1 | 9.7 | n | n | n | n | n | n
COC(=O)c1cc2c(c3c4cc(F)ccc4n(S(=O)(=O)c4ccc(OC)cc4)c13)C(=O)N(Cc1ccccc1OC)C2 | n | n | x | x | x | x | x
C[C@H]1CN(S(=O)(=O)C(C)(C)C)[C@@H](CCO)/C1=C\CCO | 10.6 | n | x | x | x | n | n
C=CCN1C(=O)/C(=C\C=C2\N(C)c3ccccc3C2(C)C)SC1=S | n | n | n | n | n | x | x
c1coc(-c2nc3c4ccccc4ccn3c2Cc2ccsc2)c1 | n | n | x | x | x | x | x
COc1ccc(OCCCC(=O)NCc2ccco2)cc1 | 15 | n | n | n | n | n | n
Cc1ccc(NC(=O)Cc2cccc(OC(F)F)c2)c(S(=O)(=O)N2CCOCC2)c1 | n | n | x | x | x | x | x
Cc1ccc(NC(=O)[C@@H]2CC(=O)O[C@@H]2c2ccccc2)c(C)c1 | n | n | x | x | x | x | x
